Results: ChEMBL document CHEMBL3627612, “Hirsutinolide Series Inhibit Stat3 Activity, Alter GCN1, MAP1B, Hsp105, G6PD, Vimentin, TrxR1, and Importin α-2 Expression, and Induce Antitumor Effects against Human Glioma” (J Med Chem, 2015)
The source made the active and inactive calls. No cut-off for these calls is given here.

Key:
[1] = Cell cycle arrest in human U251MG cells assessed as accumulation at G2/M phase at 5 uM for 15 hrs by flow cytometry; assay type: functional, cell-based; details: U-251
U-251 [2] = test: Induction of apoptosis in human U251MG cells assessed as PARP level at 8 uM after 24 to 48 hrs by immunoblot analysis; assay type: functional, cell-based
U-251 [3] = test: Induction of apoptosis in human U251MG cells assessed as cleaved caspase 3 level at 8 uM after 24 to 48 hrs by immunoblot analysis; assay type: functional, cell-based
[4] = biological target: Stalled ribosome sensor GCN1 (Homo sapiens) (UniProt Q92616); test: Decrease in GCN1 expression in human U251MG cells at 5 uM for 1 hr by mass spectrometry relative to control; assay type: functional, cell-based; details: U-251
Sequence of Stalled ribosome sensor GCN1 (Homo sapiens) (Q92616 whole entry): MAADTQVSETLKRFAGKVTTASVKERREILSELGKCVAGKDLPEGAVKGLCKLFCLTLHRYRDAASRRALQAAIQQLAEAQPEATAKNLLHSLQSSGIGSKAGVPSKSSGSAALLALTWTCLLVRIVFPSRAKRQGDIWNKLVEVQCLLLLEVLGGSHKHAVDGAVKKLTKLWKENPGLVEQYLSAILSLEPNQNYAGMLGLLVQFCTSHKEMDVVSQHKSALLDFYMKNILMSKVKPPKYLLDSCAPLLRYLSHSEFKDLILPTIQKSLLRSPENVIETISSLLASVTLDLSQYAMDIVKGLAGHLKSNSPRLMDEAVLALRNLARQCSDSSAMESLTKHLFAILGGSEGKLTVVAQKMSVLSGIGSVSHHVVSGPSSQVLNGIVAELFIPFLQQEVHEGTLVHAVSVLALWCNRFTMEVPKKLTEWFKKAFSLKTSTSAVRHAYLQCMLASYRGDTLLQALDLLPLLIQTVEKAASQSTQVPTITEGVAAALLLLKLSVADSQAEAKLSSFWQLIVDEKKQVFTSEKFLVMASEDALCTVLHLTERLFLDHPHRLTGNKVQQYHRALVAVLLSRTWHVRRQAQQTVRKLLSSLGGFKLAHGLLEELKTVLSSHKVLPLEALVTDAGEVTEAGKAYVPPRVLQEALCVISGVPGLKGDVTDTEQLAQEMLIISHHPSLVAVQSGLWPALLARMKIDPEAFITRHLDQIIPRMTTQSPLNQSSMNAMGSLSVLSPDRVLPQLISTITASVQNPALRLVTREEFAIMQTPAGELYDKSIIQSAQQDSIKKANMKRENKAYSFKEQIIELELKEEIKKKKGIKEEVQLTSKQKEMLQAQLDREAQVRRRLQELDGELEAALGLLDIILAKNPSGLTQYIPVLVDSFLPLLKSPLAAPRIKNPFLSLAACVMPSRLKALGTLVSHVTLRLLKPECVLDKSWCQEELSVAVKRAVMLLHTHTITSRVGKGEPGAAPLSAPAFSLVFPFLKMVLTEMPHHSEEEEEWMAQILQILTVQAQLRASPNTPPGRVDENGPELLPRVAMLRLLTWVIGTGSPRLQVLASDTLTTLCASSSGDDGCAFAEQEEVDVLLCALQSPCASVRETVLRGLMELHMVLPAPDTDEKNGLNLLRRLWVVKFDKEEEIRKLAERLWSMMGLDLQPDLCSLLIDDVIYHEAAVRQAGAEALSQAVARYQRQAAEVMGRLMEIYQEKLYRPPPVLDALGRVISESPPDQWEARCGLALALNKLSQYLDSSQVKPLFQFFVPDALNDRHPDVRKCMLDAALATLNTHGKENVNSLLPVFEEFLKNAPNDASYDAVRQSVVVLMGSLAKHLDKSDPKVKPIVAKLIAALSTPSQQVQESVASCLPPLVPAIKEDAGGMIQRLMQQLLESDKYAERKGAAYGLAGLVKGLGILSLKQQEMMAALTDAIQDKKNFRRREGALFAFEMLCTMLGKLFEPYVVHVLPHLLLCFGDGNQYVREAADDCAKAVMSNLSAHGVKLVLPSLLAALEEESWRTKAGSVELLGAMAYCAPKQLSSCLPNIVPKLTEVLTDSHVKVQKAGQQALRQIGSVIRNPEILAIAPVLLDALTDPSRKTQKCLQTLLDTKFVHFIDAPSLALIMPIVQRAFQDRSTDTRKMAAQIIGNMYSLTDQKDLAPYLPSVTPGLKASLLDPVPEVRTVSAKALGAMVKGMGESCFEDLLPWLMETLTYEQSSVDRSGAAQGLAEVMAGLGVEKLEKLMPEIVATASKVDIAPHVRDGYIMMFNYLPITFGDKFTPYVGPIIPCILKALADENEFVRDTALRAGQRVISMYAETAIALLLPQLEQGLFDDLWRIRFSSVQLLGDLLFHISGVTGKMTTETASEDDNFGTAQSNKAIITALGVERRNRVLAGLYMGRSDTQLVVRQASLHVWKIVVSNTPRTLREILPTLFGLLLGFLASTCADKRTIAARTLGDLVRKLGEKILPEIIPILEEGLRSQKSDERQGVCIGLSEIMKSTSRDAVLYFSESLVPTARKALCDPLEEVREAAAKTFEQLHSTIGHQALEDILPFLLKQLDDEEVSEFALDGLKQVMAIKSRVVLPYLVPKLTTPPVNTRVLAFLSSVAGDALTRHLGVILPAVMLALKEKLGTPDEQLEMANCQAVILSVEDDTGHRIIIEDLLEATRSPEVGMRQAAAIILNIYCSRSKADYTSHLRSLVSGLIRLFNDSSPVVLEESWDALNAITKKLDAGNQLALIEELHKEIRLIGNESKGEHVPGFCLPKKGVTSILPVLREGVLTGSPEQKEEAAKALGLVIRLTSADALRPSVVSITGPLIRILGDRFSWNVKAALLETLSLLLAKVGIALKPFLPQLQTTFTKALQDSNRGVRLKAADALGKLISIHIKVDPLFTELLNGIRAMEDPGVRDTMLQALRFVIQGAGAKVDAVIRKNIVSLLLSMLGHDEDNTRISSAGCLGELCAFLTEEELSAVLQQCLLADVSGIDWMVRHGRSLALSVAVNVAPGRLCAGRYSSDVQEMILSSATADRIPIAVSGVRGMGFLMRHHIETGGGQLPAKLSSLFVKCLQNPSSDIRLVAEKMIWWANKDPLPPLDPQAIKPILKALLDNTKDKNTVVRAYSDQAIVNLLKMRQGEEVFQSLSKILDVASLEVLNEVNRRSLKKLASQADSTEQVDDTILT
Outline: (§1)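 U251MG cells treated 1 h with 5 μM compound; whole-cell lysates analyzed by global proteomics mass spectrometry; protein levels expressed relative to DMSO-treated cells.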

[5] = Decrease in G6PD expression in human U251MG cells at 5 uM for 1 hr by mass spectrometry relative to control; assay type: functional, cell-based; details: U-251; outline: as §1
[6] = Decrease in TxR1 cytoplasmic isoform 3 expression in human U251MG cells at 5 uM for 1 hr by mass spectrometry relative to control; assay type: functional, cell-based; details: U-251
Outline: (§2)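 Global proteomic mass spectrometry of lysates from U251MG cells treated 1 h with 5 μM compound; protein levels expressed relative to DMSO-treated cells.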

[7] = biological target: T1, Signal transducer and activator of transcription 3 (Homo sapiens, UniProt P40763); test: Inhibition of Stat3 activity in human U251MG cells assessed as decrease in c-Myc expression at 5 uM after 24 hrs by immunoblot analysis; assay type: cell-based; details: U-251
T1 sequence (P40763 whole entry): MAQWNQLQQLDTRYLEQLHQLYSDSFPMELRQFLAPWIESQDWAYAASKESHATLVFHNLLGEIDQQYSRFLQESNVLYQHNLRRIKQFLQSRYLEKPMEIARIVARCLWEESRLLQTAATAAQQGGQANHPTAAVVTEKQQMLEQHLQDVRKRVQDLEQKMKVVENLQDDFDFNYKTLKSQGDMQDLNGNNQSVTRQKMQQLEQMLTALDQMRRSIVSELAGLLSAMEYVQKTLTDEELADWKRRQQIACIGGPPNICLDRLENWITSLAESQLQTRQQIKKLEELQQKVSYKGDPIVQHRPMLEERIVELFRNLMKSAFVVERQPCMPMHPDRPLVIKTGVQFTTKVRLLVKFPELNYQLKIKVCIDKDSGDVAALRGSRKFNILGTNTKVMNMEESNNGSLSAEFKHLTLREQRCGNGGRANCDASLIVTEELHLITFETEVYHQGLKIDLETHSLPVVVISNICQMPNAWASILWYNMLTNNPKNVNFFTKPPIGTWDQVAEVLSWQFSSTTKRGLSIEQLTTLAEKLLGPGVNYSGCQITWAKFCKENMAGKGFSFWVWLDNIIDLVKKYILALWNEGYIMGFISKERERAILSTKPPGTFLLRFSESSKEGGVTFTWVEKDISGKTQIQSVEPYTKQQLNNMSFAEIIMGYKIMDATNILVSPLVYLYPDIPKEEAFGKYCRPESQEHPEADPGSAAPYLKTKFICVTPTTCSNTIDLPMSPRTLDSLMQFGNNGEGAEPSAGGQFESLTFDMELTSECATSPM
Outline: (§3)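 U251MG cells treated with 5 μM compound for 0–24 h. Whole-cell lysates immunoblotted for pStat3, Stat3, c-Myc, Bcl-2, Bcl-xL, Mcl-1, GAPDH. Control was 0.025% DMSO.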

[8] = biological target: T1, Signal transducer and activator of transcription 3; test: Inhibition of Stat3 activity in human U251MG cells assessed as decrease in Bcl-2 expression at 5 uM after 24 hrs by immunoblot analysis; assay type: cell-based; details: U-251; outline: as §3
[9] = biological target: T1, Signal transducer and activator of transcription 3; test: Inhibition of Stat3 activity in human U251MG cells assessed as decrease in Mcl-1 expression at 5 uM after 24 hrs by immunoblot analysis; assay type: cell-based; details: U-251; outline: as §3
[10] = biological target: Heat shock protein 105 kDa (Homo sapiens) (UniProt Q92598); test: Decrease in Hsp105 expression in human U251MG cells at 5 uM for 1 hr by mass spectrometry relative to control; assay type: functional, cell-based; details: U-251; outline: as §1
Sequence of Heat shock protein 105 kDa (Homo sapiens) (Q92598 whole entry): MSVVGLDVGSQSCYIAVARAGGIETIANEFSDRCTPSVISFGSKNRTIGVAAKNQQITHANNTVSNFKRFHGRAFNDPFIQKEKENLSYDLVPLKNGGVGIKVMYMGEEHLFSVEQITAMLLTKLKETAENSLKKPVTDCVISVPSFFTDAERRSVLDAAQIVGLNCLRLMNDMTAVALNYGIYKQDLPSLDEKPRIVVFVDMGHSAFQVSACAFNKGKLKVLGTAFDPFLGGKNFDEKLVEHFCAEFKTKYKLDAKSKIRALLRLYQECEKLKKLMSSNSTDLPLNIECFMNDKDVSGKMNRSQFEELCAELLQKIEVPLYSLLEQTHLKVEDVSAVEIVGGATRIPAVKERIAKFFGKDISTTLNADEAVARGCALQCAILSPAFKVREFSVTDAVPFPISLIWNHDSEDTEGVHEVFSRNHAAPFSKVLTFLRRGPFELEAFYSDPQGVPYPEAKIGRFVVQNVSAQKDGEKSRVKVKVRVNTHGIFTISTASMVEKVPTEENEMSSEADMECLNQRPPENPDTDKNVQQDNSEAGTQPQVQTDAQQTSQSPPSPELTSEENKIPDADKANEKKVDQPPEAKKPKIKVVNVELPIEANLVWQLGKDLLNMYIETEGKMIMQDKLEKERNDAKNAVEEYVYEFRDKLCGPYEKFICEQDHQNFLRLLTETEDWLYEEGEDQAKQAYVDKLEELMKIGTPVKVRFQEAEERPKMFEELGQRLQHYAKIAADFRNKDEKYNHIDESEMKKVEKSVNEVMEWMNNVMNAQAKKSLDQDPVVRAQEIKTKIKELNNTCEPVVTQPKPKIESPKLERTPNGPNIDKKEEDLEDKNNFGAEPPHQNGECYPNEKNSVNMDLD

[11] = Decrease in vimentin expression in human U251MG cells at 5 uM for 1 hr by mass spectrometry relative to control; assay type: functional, cell-based; details: U-251; outline: as §2
[12] = biological target: Tyrosine-protein kinase JAK2 (Homo sapiens) (UniProt O60674); test: Modulation of Jak2 phosphorylation in human U251MG cells at 5 uM after 0.5 to 24 hrs by immunoblot analysis; assay type: cell-based; details: U-251
Outline: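 U251MG glioma cells (RPMI or DMEM, 10% FBS, 1% nonessential amino acids) treated with 5 μM compound for 0–24 h; 0.025% DMSO control. Whole-cell lysates of equal total protein immunoblotted for pErk1/2, Erk1/2, pJAK2 and JAK2 with β-actin or GAPDH loading controls. Representative of 2–4 independent determinations.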

[13] = biological target: T1, Signal transducer and activator of transcription 3; test: Inhibition of Stat3 phosphorylation in human U251MG cells transfected with Stat3 flag-tagged coliled coil domain at 5 uM after 1.5 hrs by immunoblot analysis; assay type: cell-based; details: U-251
Outline: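 U251MG cells transiently transfected with 7.5–21 μg FLAG-Stat3 NTD, CCD, DBD or CTD plasmid, or pcDNA3 mock. Re-seeded 24 h later; after another 18 h, treated with or without 5 μM compound for 1.5 h. Whole-cell lysates immunoblotted for FLAG, pY705Stat3, Stat3, GAPDH. 0.025% DMSO control. Representative of 2 independent determinations.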

Row | fold change (FC) [4] | inhibition [7] | inhibition [8] | inhibition [9] | fold change (FC) [10] | Activity [12] | inhibition [13] | SMILES | Activity [1] | Activity (U-251 [2]) | Activity (U-251 [3]) | fold change (FC) [5] | fold change (FC) [6] | fold change (FC) [11]
1 | 0.555 | – | – | – | – | – | – | C/C=C(\C)C(=O)OCC1=C2/C(=C\[C@@]3(C)CC[C@](O)(O3)[C@H](C)C[C@@H]2O)OC1=O | Active | inactive | inactive | 0.275 | 0.305 | –
2 | – | Active | Active | Active | 0.501 | Active | Active | C/C=C(\C)C(=O)O[C@H]1C[C@@H](C)[C@]2(O)CC[C@](C)(/C=C3/OC(=O)C(COC(C)=O)=C31)O2 | – | – | – | – | – | 0.308
